ChEMBL document CHEMBL3259640 (J Med Chem, 2014)
Values after ≈ are worked out from the molar mass of the structure shown. Active and inactive are the calls of the source. The rule behind the calls is not given here.

Columns and labels:
[1] = test system: COLO 205; assay: Growth inhibition of human COLO205 cells; type: functional
[2] = Growth inhibition of HUVEC; type: cell-based; conditions: human
[3] = test system: HeLa; assay: Antiproliferative activity against human HeLa cells assessed as cell viability after 96 hrs by CellTiter96 assay; type: functional, cell-based
[4] = target: T1, Kinetochore protein NDC80 homolog (Homo sapiens) (UniProt O14777); assay: Inhibition of Hec1/Nek2 interaction in human MDA-MB-468 cells assessed as induction of Nek2 degradation at 100 nM by western blot analysis in presence of 500 nM proteasome inhibition MG132; type: cell-based
T1 sequence (whole entry): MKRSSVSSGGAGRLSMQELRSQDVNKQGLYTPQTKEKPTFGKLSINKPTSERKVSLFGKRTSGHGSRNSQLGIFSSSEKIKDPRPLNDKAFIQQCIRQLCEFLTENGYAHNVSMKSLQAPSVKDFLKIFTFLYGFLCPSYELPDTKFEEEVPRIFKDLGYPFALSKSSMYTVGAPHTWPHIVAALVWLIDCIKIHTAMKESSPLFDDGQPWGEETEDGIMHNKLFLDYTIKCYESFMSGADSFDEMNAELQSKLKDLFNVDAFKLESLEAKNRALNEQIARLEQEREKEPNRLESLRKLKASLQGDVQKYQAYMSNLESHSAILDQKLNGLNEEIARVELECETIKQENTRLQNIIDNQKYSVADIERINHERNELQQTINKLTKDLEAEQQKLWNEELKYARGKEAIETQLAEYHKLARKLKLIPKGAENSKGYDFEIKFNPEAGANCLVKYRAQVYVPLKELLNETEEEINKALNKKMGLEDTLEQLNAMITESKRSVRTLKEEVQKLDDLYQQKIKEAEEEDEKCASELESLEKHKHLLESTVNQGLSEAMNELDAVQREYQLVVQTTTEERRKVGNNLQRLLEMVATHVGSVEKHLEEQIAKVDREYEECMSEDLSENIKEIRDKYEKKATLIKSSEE
In short: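 MDA-MB-468 cells treated with compound at 100 nM, with or without MG132 at 500 nM. Lysates made in SDS sample buffer, run on SDS-PAGE and blotted to PVDF. Primary antibodies applied in 3% BSA-TBST, with HRP secondaries and enhanced chemiluminescence detection for Hec1 and Nek2.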

[5] = target: T1, Kinetochore protein NDC80 homolog (Homo sapiens); assay: Inhibition of Hec1/Nek2 interaction in human K562 cells assessed as reduction in coimmunoprecipitated Hec1 level at 100 nM after 16 hrs by co-immunoprecipitation assay in presence of 500 nM proteasome inhibitor MG132; type: cell-based
[6] = target: Serine/threonine-protein kinase Chk1 (Homo sapiens, UniProt O14757); assay: Inhibition of CHK1 (unknown origin) assessed as [33P] incorporation in substrate by TopCount microplate scintillation counting analysis
Serine/threonine-protein kinase Chk1, sequence (O14757 whole entry): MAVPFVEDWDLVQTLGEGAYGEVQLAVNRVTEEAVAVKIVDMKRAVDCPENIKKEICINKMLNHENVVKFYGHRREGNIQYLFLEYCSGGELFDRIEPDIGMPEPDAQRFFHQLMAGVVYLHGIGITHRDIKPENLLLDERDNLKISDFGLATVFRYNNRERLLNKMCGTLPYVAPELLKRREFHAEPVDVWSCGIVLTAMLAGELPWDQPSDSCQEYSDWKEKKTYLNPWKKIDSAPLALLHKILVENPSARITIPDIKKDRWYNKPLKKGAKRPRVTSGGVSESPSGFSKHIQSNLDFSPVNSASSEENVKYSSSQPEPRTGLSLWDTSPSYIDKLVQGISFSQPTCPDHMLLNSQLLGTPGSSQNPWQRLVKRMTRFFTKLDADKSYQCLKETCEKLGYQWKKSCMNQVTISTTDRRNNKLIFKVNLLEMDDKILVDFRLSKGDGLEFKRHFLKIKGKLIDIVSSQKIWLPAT

[7] = target: Serine/threonine-protein kinase mTOR (Homo sapiens, UniProt P42345); assay: Inhibition of mTOR (unknown origin) assessed as [33P] incorporation in substrate by TopCount microplate scintillation counting analysis
[8] = target: Serine/threonine-protein kinase Nek2 (Homo sapiens, UniProt P51955); assay: Inhibition of Nek2 (unknown origin)
Serine/threonine-protein kinase Nek2, sequence (P51955 whole entry): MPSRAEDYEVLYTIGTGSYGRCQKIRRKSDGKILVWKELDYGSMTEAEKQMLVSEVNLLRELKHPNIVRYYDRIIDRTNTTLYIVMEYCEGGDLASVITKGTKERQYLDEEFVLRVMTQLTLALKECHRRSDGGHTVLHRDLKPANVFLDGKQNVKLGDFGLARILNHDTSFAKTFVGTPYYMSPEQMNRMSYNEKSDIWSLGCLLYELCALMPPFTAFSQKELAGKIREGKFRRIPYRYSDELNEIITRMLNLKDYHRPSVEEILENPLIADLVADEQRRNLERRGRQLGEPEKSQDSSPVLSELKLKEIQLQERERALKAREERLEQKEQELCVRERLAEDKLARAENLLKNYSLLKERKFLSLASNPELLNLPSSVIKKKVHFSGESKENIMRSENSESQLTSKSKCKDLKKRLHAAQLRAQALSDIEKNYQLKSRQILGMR

[9] = test system: HeLa; assay: Induction of apoptosis in human HeLa cells assessed as reduction in Bcl-2 protein expression at 1 uM after 24 to 48 hrs by western blot analysis; type: functional, cell-based
In short: (§1)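 HeLa cells given 1.0 μM compound, DMSO, or paclitaxel 100 nM for 24 and 48 h. Lysates made in SDS sample buffer, run on SDS-PAGE and transferred to PVDF. Blots probed for cleaved caspase-3, cleaved PARP, Bcl-2, Mcl-1 and XIAP, with actin as loading control, and detected by HRP-linked ECL.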

[10] = target: Insulin-like growth factor 1 receptor (Homo sapiens, UniProt P08069); assay: Inhibition of IGF-1R (unknown origin) assessed as [33P] incorporation in substrate by TopCount microplate scintillation counting analysis
[11] = Oral bioavailability in Sprague-Dawley rat at 20 mg/kg compound formulated with 5% DMSO, 10% cremophor and 85% water by LC-MS/MS analysis; type: ADME, organism-based; conditions: in vivo
[12] = Growth inhibition of human Hep3B cells; type: functional, Hep 3B2
[13] = target: Hepatocyte growth factor receptor (Homo sapiens, UniProt P08581); assay: Inhibition of MET (unknown origin) assessed as [33P] incorporation in substrate by TopCount microplate scintillation counting analysis
[14] = target: T1, Kinetochore protein NDC80 homolog (Homo sapiens); assay: Inhibition of Hec1/Nek2 interaction in human K562 cells assessed as reduction in coimmunoprecipitated Hec1 level at 100 nM after 16 hrs by co-immunoprecipitation assay; type: cell-based
[15] = target: Epidermal growth factor receptor (Homo sapiens, UniProt P00533, T790M); assay: Inhibition of EGFR T790M mutant (unknown origin) assessed as [33P] incorporation in substrate by TopCount microplate scintillation counting analysis; type: protein assay
Epidermal growth factor receptor, sequence (P00533 25-1210 T790M limits assumed): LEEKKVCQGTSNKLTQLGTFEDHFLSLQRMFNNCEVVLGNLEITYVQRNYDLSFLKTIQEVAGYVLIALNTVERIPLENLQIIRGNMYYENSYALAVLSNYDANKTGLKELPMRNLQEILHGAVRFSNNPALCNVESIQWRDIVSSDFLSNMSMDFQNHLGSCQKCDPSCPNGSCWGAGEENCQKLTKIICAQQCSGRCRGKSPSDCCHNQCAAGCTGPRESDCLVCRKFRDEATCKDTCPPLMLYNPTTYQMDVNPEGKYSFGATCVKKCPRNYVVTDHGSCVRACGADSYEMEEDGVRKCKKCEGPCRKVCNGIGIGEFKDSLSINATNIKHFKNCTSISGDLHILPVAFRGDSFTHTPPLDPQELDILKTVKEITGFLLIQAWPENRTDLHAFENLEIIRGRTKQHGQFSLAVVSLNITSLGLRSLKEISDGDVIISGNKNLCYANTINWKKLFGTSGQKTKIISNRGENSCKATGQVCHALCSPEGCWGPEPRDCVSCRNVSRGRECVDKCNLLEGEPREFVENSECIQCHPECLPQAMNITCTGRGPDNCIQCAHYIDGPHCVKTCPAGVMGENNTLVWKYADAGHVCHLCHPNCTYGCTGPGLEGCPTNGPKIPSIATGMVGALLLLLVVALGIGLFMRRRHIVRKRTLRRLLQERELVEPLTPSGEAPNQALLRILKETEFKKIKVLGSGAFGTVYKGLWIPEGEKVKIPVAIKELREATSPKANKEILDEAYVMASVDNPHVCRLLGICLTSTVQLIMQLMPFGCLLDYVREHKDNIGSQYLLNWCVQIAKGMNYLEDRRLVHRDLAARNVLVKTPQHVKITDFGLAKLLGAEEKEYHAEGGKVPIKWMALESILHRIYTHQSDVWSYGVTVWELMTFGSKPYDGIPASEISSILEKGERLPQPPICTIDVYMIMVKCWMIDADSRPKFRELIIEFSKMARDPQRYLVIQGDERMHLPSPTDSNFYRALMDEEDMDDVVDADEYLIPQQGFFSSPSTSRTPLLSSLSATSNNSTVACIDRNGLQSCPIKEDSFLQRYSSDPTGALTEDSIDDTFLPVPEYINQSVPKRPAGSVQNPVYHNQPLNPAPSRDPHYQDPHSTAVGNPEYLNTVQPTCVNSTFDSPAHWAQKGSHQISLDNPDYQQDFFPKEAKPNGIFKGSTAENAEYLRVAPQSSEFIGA

[16] = test system: HeLa; assay: Induction of apoptosis in human HeLa cells assessed as reduction in XIAP protein expression at 1 uM after 24 to 48 hrs by western blot analysis; type: functional, cell-based; in short: as §1
[17] = test system: MDA-MB-468; assay: Induction of mitotic abnormalities in human MDA-MB-468 cells assessed as increase in proportion of cells displaying multipolar spindles after 48 hrs by immunofluorescent staining based microscopy; type: functional, cell-based
[18] = target: Aurora kinase B (Homo sapiens, UniProt Q96GD4); assay: Inhibition of aurora B (unknown origin) assessed as [33P] incorporation in substrate by TopCount microplate scintillation counting analysis
Aurora kinase B, sequence (Q96GD4 whole entry): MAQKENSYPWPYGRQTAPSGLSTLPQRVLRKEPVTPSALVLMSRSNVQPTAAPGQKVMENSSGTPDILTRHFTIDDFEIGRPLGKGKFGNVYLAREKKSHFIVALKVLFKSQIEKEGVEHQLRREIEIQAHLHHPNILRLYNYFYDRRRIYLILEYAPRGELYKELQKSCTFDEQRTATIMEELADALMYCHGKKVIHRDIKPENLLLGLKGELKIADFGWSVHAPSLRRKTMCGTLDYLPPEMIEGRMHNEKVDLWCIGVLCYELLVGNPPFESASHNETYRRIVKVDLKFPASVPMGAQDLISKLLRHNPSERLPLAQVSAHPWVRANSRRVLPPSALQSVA

[19] = target: Receptor-type tyrosine-protein kinase FLT3 (Homo sapiens, UniProt P36888); assay: Inhibition of FLT3 (unknown origin) assessed as [33P] incorporation in substrate by TopCount microplate scintillation counting analysis
[20] = target: RAF proto-oncogene serine/threonine-protein kinase (Homo sapiens, UniProt P04049); assay: Inhibition of C-Raf (unknown origin) assessed as [33P] incorporation in substrate by TopCount microplate scintillation counting analysis
RAF proto-oncogene serine/threonine-protein kinase, sequence (P04049 whole entry): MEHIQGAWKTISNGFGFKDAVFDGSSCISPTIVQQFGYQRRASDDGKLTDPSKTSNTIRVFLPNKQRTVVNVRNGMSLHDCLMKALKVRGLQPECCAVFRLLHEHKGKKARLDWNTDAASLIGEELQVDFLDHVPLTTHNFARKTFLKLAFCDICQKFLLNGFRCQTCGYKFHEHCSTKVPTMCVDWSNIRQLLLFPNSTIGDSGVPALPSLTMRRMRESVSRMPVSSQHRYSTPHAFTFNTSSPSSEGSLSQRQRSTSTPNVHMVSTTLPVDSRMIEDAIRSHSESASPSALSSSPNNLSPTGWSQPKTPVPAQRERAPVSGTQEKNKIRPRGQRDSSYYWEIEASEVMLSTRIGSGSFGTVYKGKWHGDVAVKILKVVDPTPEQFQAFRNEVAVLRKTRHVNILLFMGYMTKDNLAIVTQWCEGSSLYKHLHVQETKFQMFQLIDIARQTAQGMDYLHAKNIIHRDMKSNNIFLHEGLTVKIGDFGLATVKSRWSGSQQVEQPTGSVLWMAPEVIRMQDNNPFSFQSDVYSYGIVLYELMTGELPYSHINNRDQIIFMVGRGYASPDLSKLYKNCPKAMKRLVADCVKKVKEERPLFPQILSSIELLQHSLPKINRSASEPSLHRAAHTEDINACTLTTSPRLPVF

[21] = target: Voltage-gated inwardly rectifying potassium channel KCNH2 (Homo sapiens, UniProt Q12809); assay: Displacement of [3H]astemizole from human ERG after 60 mins by competitive binding assay
Voltage-gated inwardly rectifying potassium channel KCNH2, sequence (Q12809 whole entry): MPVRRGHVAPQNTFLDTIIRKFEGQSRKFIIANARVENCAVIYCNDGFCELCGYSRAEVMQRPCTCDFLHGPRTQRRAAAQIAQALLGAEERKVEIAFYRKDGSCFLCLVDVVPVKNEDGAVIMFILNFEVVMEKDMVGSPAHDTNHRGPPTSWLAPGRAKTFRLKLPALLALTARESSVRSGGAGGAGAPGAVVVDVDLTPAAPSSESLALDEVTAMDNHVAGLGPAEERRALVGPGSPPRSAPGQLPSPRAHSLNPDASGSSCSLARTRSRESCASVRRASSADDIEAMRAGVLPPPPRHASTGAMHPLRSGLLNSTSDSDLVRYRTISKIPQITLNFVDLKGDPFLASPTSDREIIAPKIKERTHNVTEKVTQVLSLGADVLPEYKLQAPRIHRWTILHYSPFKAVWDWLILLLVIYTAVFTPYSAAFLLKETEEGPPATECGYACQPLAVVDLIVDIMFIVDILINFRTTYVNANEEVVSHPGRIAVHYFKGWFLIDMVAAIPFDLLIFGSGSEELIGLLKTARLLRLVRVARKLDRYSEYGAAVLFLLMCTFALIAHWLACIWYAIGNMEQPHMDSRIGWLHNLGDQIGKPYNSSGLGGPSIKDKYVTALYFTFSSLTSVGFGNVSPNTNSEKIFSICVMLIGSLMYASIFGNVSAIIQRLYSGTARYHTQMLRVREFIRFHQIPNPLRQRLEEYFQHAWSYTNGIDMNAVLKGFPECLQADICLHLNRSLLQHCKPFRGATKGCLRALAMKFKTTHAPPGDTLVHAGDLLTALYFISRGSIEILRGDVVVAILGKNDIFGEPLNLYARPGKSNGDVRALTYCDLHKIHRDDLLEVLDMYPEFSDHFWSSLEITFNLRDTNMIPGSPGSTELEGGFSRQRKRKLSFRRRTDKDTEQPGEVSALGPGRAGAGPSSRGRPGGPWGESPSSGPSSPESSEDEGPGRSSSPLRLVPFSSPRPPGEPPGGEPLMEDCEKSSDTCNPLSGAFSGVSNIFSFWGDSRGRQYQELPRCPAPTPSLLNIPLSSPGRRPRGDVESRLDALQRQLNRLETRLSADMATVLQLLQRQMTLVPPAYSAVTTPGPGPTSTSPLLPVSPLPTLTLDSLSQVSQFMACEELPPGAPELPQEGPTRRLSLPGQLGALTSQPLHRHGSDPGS

[22] = test system: T47D; assay: Growth inhibition of human T47D cells; type: functional
[23] = target: Phosphatidylinositol 4,5-bisphosphate 3-kinase catalytic subunit beta isoform (Homo sapiens, UniProt P42338); assay: Inhibition of PI3K beta (unknown origin) assessed as [33P] incorporation in substrate by TopCount microplate scintillation counting analysis
[24] = Solubility of the compound in phosphate buffered saline containing 1% DMSO at pH 7.4 after 2 hrs by HPLC analysis; type: physicochemical
[25] = Oral bioavailability in Sprague-Dawley rat at 20 mg/kg compound formulated with 1% methylcellulose in water by LC-MS/MS analysis; type: ADME, organism-based; conditions: in vivo
In short: (§2)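 Male Sprague–Dawley rats, n = 3. Blood drawn by preimplanted catheter over 24 h; plasma separated at 4 °C and deproteinated with acetonitrile. Drug measured by LC–MS/MS; parameters obtained by noncompartmental analysis.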

[26] = Volume of distribution in Sprague-Dawley rat at 2 mg/kg, iv compound formulated with 5% DMSO, 10% cremophor and 85% water by LC-MS/MS analysis; type: ADME, organism-based; parameters: dose 2 mg/kg, route intravenous; conditions: in vivo; in short: as §2
[27] = Growth inhibition of human WI38 cells; type: cell-based; conditions: WI-38 cells

COc1ccc(Oc2cc(C)c(-c3csc(NC(=O)c4ccnc(F)c4)n3)c(C)c2)cc1
GI50 [1]: 0.0354 µM | GI50 [2]: > 9 µM | IC50 [3]: 0.0427 µM | Activity [4]: inactive | inhibition [5]: Active | IC50 [6]: > 10 µM | IC50 [7]: > 10 µM | IC50 [8]: > 10 µM | inhibition [9]: Active | IC50 [10]: > 10 µM | bioavailability [11]: 22.7% | GI50 [12]: 0.0683 µM | IC50 [13]: > 10 µM | inhibition [14]: Active | IC50 [15]: > 10 µM | inhibition [16]: Active | Activity [17]: Dose-dependent effect | IC50 [18]: > 10 µM | IC50 [19]: > 10 µM | IC50 [20]: > 10 µM | IC50 [21]: > 10 µM | GI50 [22]: 0.377 µM | IC50 [23]: > 10 µM | solubility kinetic at 2 h [24]: 0.19 µM (≈ 0.0854 µg/mL) | bioavailability [25]: 4.6% | Vd [26]: 0.948 L/kg | GI50 [27]: > 9 µM
